Experiments:
CB1 [1] = target: T1, CB1 (Homo sapiens, UniProt P21554); format: cell-based
CB1 [2] = target: T1, CB1; assay: Radioligand displacement of [3H]1; format: binding
MDCK-mdr1 cells = assay: MDCK-mdr1 transport assay; format: in vitro ADME, Canine; details: 3.16 µM apical, 1 hr at 37°C
In short: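 MDCK-mdr1 cells grown on permeable filter inserts for 4 days to confluence. Test compound applied apically at 3.16 µM, incubated 1 hr at 37°C, alongside two reference CB1 antagonists as controls. Apical and basolateral samples dried under nitrogen and quantified by LC-MS/MS (MRM) using a 0.1% formic acid water/methanol gradient at 0.5 mL/min. Read-out is the percentage transported across the monolayer.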

T1 sequence (P21554 whole entry, species assumed): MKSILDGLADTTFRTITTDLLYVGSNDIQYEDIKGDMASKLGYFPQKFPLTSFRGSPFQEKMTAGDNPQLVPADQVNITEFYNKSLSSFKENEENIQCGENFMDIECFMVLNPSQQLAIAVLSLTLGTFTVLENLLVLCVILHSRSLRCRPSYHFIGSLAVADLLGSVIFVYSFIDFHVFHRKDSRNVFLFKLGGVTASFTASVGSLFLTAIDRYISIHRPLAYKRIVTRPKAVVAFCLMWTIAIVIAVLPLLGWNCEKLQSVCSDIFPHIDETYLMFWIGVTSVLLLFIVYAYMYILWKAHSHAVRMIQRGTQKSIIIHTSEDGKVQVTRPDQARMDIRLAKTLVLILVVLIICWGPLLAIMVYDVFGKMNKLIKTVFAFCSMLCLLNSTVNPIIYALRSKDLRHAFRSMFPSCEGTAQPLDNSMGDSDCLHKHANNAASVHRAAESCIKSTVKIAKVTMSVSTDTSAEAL

Cc1c(C(=O)Nc2ccncc2)nn(-c2ccc(Cl)cc2Cl)c1-c1ccc(Cl)cc1 [Compound 5]
Kb (CB1 [1]): 0.117 µM

Cc1c(C(=O)Nc2cc[n+](C)cc2)nn(-c2ccc(Cl)cc2Cl)c1-c1ccc(Cl)cc1 [Compound 6]
Kb (CB1 [1]): > 10 µM

Cc1c(C(=O)Nc2cc[n+]([O-])cc2)nn(-c2ccc(Cl)cc2Cl)c1-c1ccc(Cl)cc1 [Compound 7]
Kb (CB1 [1]): 1.39 µM

Cc1ccc(NC(=O)c2nn(-c3ccc(Cl)cc3Cl)c(-c3ccc(Cl)cc3)c2C)cn1 [Compound 8]
Kb (CB1 [1]): 0.384 µM

Cc1c(C(=O)Nc2ccc(C)[n+](C)c2)nn(-c2ccc(Cl)cc2Cl)c1-c1ccc(Cl)cc1 [Compound 9]
Kb (CB1 [1]): 8.41 µM

Cc1c(C(=O)Nc2ccc(C)[n+]([O-])c2)nn(-c2ccc(Cl)cc2Cl)c1-c1ccc(Cl)cc1 [Compound 10]
Kb (CB1 [1]): 1.2 µM

Cc1ccc(NC(=O)c2nn(-c3ccc(Cl)cc3Cl)c(-c3ccc(Cl)cc3)c2C)nc1 [Compound 11]
Kb (CB1 [1]): 0.98 µM

Cc1ccc(NC(=O)c2nn(-c3ccc(Cl)cc3Cl)c(-c3ccc(Cl)cc3)c2C)[n+](C)c1 [Compound 12]
Kb (CB1 [1]): 8.59 µM

Cc1ccc(NC(=O)c2nn(-c3ccc(Cl)cc3Cl)c(-c3ccc(Cl)cc3)c2C)[n+]([O-])c1 [Compound 13]
Kb (CB1 [1]): 4.58 µM

Cc1c(C(=O)N[C@H]2CC[C@H](NS(N)(=O)=O)CC2)nn(-c2ccc(Cl)cc2Cl)c1-c1ccc(Cl)cc1 [Compound 18]
Kb (CB1 [1]): 9.43 µM

Cc1c(C(=O)NCC2CCC(CN)CC2)nn(-c2ccc(Cl)cc2Cl)c1-c1ccc(Cl)cc1 (stereo not shown) [Compound 19]
Kb (CB1 [1]): 3.76 µM

Cc1c(C(=O)NCC2CCC(CNS(C)(=O)=O)CC2)nn(-c2ccc(Cl)cc2Cl)c1-c1ccc(Cl)cc1 (stereo not shown) [Compound 20]
Ki (CB1 [2]): ~10 nM

Cc1c(C(=O)NC[C@H]2CC[C@@H](CNS(C)(=O)=O)CC2)nn(-c2ccc(Cl)cc2Cl)c1-c1ccc(Cl)cc1 [Compound 22]
transport from apical to basal side of the membrane (MDCK-mdr1 cells): less than 1%

Cc1c(C(=O)NC[C@H]2CC[C@@H](CNS(N)(=O)=O)CC2)nn(-c2ccc(Cl)cc2Cl)c1-c1ccc(Cl)cc1 [Compound 23]
transport from apical to basal side of the membrane (MDCK-mdr1 cells): less than 1%

CCNC1(C(N)=O)CCN(c2ncnc3c2nc(-c2ccccc2Cl)n3-c2ccc(Cl)cc2)CC1 [otenabant, reference compound]
transport from apical to basal side of the membrane (MDCK-mdr1 cells): ~ 90%

Cc1c(C(=O)NN2CCCCC2)nn(-c2ccc(Cl)cc2Cl)c1-c1ccc(Cl)cc1 [rimonabant, reference compound]
transport from apical to basal side of the membrane (MDCK-mdr1 cells): ~ 15%

Reference: article PMC3171605 (Bioorganic & medicinal chemistry letters, 2011)
